Results as given in ChEMBL document CHEMBL3352056, “Inhibition of prostaglandin E(2) production by synthetic minor prenylated chalcones and flavonoids: synthesis, biological activity, crystal structure, and in silico evaluation” (Bioorg Med Chem Lett, 2014).
Calls of active or inactive are those of the source. No cut-off for these calls is given here.

Experiments:
[1] = system: RAW264.7; assay: Inhibition of IFN-gamma/LPS-induced PGE2 production in mouse RAW264.7 cells at 50 uM after 17 to 20 hrs by EIA method; type: functional
In short: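 In RAW 264.7 cells seeded at 4 × 10⁵/well and attached for 2 h at 37 °C, compound was added with LPS, using 0.1% final DMSO as vehicle. Incubation ran 17–20 h at 37 °C, 5% CO₂. Supernatant PGE₂ was quantified by EIA from a standard curve and expressed as percent inhibition at a single test concentration.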

[2] = Cytotoxicity against mouse RAW264.7 cells assessed as cell viability by MTT assay; type: cell-based; parameters: concentration or dose not given beside the values; settings: read-out: Activity
In short: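 After the 17–20 h LPS co-treatment of RAW 264.7 cells (0.1% DMSO vehicle), the supernatant was removed and MTT (0.05 mg/mL) was added. Cells were held at 37 °C for 4 h. Formazan was dissolved in 100% DMSO and absorbance was read at 570 nm. Results are given as % viability. Culture viability before use was >95% by trypan blue.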

[3] = system: RAW264.7; assay: Inhibition of IFN-gamma/LPS-induced PGE2 production in mouse RAW264.7 cells after 17 to 20 hrs by EIA method; type: functional, cell-based
In short: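 RAW 264.7 cells (4 × 10⁵/well) attached for 2 h at 37 °C, 5% CO₂. They were then co-incubated with LPS and compound in DMSO (0.1% final) for 17–20 h. Supernatant PGE₂ was measured by EIA against a standard curve. Dose-response testing spanned 0.78 to 50; group differences were tested by one-way ANOVA with Dunnett's test.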

[4] = system: RAW264.7; assay: Inhibition of IFN-gamma/LPS-induced nitric oxide production in mouse RAW264.7 cells by Griess assay; type: functional, cell-based

| IC50 [3] [µM] | IC50 [4] [µM] | Structure (SMILES) | inhibition at 50 µM [1] [%] | viability [2] [%] | inhibition [1] |
| --- | --- | --- | --- | --- | --- |
|  |  | COc1ccc2c(c1)O/C(=C\c1ccc(C)cc1)C2=O | 78 | > 100 |  |
|  |  | COc1ccc2c(=O)c(OCC=C(C)C)c(-c3ccc(OC)c(OC)c3)oc2c1 | 58 | > 100 |  |
|  |  | COc1cc(O)c(C(=O)/C=C/c2ccc(Br)cc2)cc1CC=C(C)C | 70 | > 100 |  |
|  |  | COc1cc(O)c(C(=O)/C=C/c2ccc(O)c(O)c2)cc1CC=C(C)C | 61 | > 100 |  |
|  |  | COc1ccc(C(=O)/C=C/c2ccc(OC)c(OC)c2)c(O)c1 | 75 | > 100 |  |
|  |  | COc1cc(O)c(C(=O)/C=C/c2cccc(-c3ccc(F)cc3)c2)cc1CC=C(C)C |  | > 100 | inactive |
|  |  | COc1cc2c(cc1CC=C(C)C)C(=O)/C(=C/c1ccc(C)cc1)O2 |  | > 100 | inactive |
|  |  | COc1cc(O)c(C(=O)/C=C/c2ccc(-c3ccc(F)cc3)cc2)cc1CC=C(C)C | 63 | > 100 |  |
| 2.1 | 13.8 | COc1cc(O)c(C(=O)/C=C/c2ccc(OC)c(OC)c2)cc1CC=C(C)C | 90 | > 100 |  |
|  |  | CC(C)=CCOc1ccc2c(c1)O/C(=C\c1ccc(C)cc1)C2=O | 43 | > 100 |  |
| 0.1 |  | CS(=O)(=O)Nc1ccc([N+](=O)[O-])cc1OC1CCCCC1 [NS-398] | 97 | > 100 |  |
|  |  | COc1cc(O)c(C(=O)/C=C/c2ccc(C)cc2)cc1CC=C(C)C | 64 | > 100 |  |
|  |  | COc1cc2c(cc1CC=C(C)C)C(=O)/C(=C/c1ccc(OC)c(OC)c1)O2 | 83 | > 100 |  |
|  |  | COc1ccc2c(=O)c(O)c(-c3ccc(C)cc3)oc2c1 | 70 | 78 |  |
|  |  | CC(C)=CCOc1ccc(/C=C2\Oc3ccccc3C2=O)cc1 | 77 | > 100 |  |
|  |  | COc1ccc2c(=O)c(O)c(-c3ccc(OC)c(OC)c3)oc2c1 | 80 | 82 |  |
|  |  | COc1ccc2c(c1)O/C(=C\c1ccc(OC)c(OC)c1)C2=O | 76 | > 100 |  |
|  |  | COc1ccc2c(=O)c(OCC=C(C)C)c(-c3ccc(C)cc3)oc2c1 | 41 | > 100 |  |
|  |  | COc1ccc(C(=O)/C=C/c2ccc(C)cc2)c(O)c1 |  | 97 | inactive |
